Reference: ChEMBL document CHEMBL4382197, “Discovery of QCA570 as an Exceptionally Potent and Efficacious Proteolysis Targeting Chimera (PROTAC) Degrader of the Bromodomain and Extra-Terminal (BET) Proteins Capable of Inducing Complete and Durable Tumor Regression” (J Med Chem, 2018)
pIC50: −log10 of the molar value. The source made the active and inactive calls. No cut-off for these calls is given here.

Legend:
MOLM-13 [1] = assay: Growth inhibition of human MOLM13 cells after 96 hrs by CCK8 assay; type: functional, cell-based; settings: MOLM-13, 96 h
[2] = target: T1, Protein cereblon/Bromodomain-containing protein 4/Cullin-4A (Homo sapiens) (UniProt O60885+Q96SW2+Q13619); assay: Protac activity at cereblon/cullin 4A/BRD4 in human RS4:11 cells assessed as BRD4 degradation at 10 pM after 3 hrs by Western blot analysis; type: cell-based
[3] = target: T1, Protein cereblon/Bromodomain-containing protein 4/Cullin-4A (Homo sapiens); assay: Protac activity at cereblon/cullin 4A/BRD4 in human MV4-11 cells assessed as BRD4 degradation at 10 pM after 3 hrs by Western blot analysis; type: cell-based
[4] = target: T2, Protein cereblon/Bromodomain-containing protein 2/Cullin-4A (Homo sapiens) (UniProt P25440+Q96SW2+Q13619); assay: Protac activity at cereblon/cullin 4A/BRD2 in human RS4:11 cells assessed as BRD2 degradation at 30 to 100 pM after 3 hrs by Western blot analysis; type: cell-based
[5] = target: Protein cereblon/Bromodomain-containing protein 3/Cullin-4A (Homo sapiens) (UniProt Q15059+Q96SW2+Q13619); assay: Protac activity at cereblon/cullin 4A/BRD3 in human RS4:11 cells assessed as BRD3 degradation at 0.5 nM after 3 hrs by Western blot analysis; type: cell-based
[6] = target: T1, Protein cereblon/Bromodomain-containing protein 4/Cullin-4A (Homo sapiens); assay: Protac activity at cereblon/cullin 4A/BRD4 in human RS4:11 cells assessed as BRD4 degradation at 0.5 nM after 3 hrs in presence of lenalidomide by Western blot analysis; type: cell-based
Method in brief: (§1)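 RS4;11 cells were pre-treated for 2 h with DMSO, lenalidomide (10 μM), MLN4924 (1 μM) or MG-132 (20 μM). The degrader was then added at 0.5 nM for 3 h. Lysates were immunoblotted for BRD2, BRD3 and BRD4, with GAPDH as loading control.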

[7] = target: T1, Protein cereblon/Bromodomain-containing protein 4/Cullin-4A (Homo sapiens); assay: Protac activity at cereblon/cullin 4A/BRD4 in human RS4:11 cells assessed as BRD4 degradation at 0.5 nM after 3 hrs in presence of neddylation inhibitor MLN4924 by Western blot analysis; type: cell-based; method in brief: as §1
[8] = target: T2, Protein cereblon/Bromodomain-containing protein 2/Cullin-4A (Homo sapiens); assay: Protac activity at cereblon/cullin 4A/BRD2 in human RS4:11 cells assessed as BRD2 degradation at 0.5 nM after 3 hrs in presence of proteasome inhibitor MG132 by Western blot analysis; type: cell-based; method in brief: as §1
[9] = target: T1, Protein cereblon/Bromodomain-containing protein 4/Cullin-4A (Homo sapiens); assay: Protac activity at cereblon/cullin 4A/BRD4 in human RS4:11 cells assessed as BRD4 degradation at 0.5 nM after 3 hrs in presence of proteasome inhibitor MG132 by Western blot analysis; type: cell-based; method in brief: as §1
[10] = target: Protein cereblon/Eukaryotic peptide chain release factor GTP-binding subunit ERF3A/Cullin-4A (Homo sapiens) (UniProt Q96SW2+Q13619+P15170); assay: Induction of Cereblon/Cullin 4A-mediated-GSPT1 degradation in human MV4-11 cells at 0.01 to 10 nM after 3 hrs by Western blot analysis; type: cell-based
MOLM-13 [11] = assay: Induction of apoptosis in human MOLM13 cells after 24 hrs by Annexin V/propidium iodine-double staining-based flow cytometry; type: functional, cell-based
Method in brief: (§2)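 Leukemia cells were treated for 24 h or 48 h at the indicated concentrations. They were then collected, washed in cold PBS and stained with Annexin V and propidium iodide. Apoptotic fraction was measured by flow cytometry.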

RS4-11 [12] = assay: Induction of apoptosis in human RS4:11 cells after 24 to 48 hrs by Annexin V/propidium iodine-double staining-based flow cytometry; type: functional, cell-based; method in brief: as §2
RS4-11 [13] = assay: Induction of apoptosis in human RS4:11 cells at 0.1 nM after 48 hrs by Annexin V/propidium iodine-double staining-based flow cytometry relative to control; type: functional; method in brief: as §2
MV4-11 [14] = assay: Induction of apoptosis in human MV4-11 cells at 0.1 to 10 uM after 48 hrs by Annexin V/propidium iodine-double staining-based flow cytometry; type: functional, cell-based
MV4-11 [15] = assay: Induction apoptosis in human MV4-11 cells assessed as caspase-3 activation at 0.3 nM after 24 hrs by Western blot analysis; type: functional, cell-based
Method in brief: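 Cells (1.5–2×10^6/well) were treated for 24 h, washed in cold PBS and lysed in RIPA with protease inhibitors. 20 µg lysate was run on 4–20% or 4–12% gels and transferred to PVDF. Blots were probed for cleaved PARP and cleaved caspase 3, with GAPDH as loading control. Detection by ECL.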

Mus musculus [16] = assay: In vivo Protac activity at cereblon/cullin/BRD2 in tumor of human RS4:11 cells xenografted in SCID mouse assessed as reduction in BRD2 protein expression at 1 to 5 mg/kg, iv administered as single dose and measured at 1 to 6 hrs by Western blot analysis; type: functional, organism-based
Method in brief: (§3)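 SCID mice bearing subcutaneous RS4;11 tumors were given a single intravenous dose of 1 or 5 mg/kg. Tumors were harvested at 1, 6 and 24 h, two mice per time point. Tissue was ground in liquid nitrogen and lysed in CST buffer with protease inhibitors. 20 µg lysate per lane was probed for BRD2, BRD3, BRD4, c-Myc and cleaved PARP, with GAPDH as loading control.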

Mus musculus [17] = assay: In vivo Protac activity at cereblon/cullin/BET in tumor of human RS4:11 cells xenografted in SCID mouse assessed as reduction in cMyc protein expression at 1 to 5 mg/kg, iv administered as single dose and measured at 1 to 24 hrs post dose by Western blot analysis; type: functional, organism-based; method in brief: as §3
[18] = Drug uptake in heart of SCID mouse xenografted with human RS4:11 cells at 5 mg/kg, iv measured at 6 hrs by LC-MS/MS analysis; type: ADME, organism-based; settings: in vivo, BLD = below limit of detection
Method in brief: (§4)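 Female SCID mice with RS4;11 tumors received a single 5 mg/kg intravenous dose in 20% PCP/80% PBS. Plasma (heparin) and tissues were taken at 1, 3 and 6 h, one mouse per time point in duplicate. Plasma was precipitated with acetonitrile containing internal standard. Tissues were homogenized 5:1 in 20% acetonitrile. Quantified by LC-MS/MS against spiked plasma standards (2–2000 ng/mL); values in ng/ml or ng/g.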

[19] = Drug uptake in kidney of SCID mouse xenografted with human RS4:11 cells at 5 mg/kg, iv measured at 6 hrs by LC-MS/MS analysis; type: ADME, organism-based; settings: in vivo, BLD = below limit of detection; method in brief: as §4
MV4-11 [20] = assay: Antitumor activity against human MV4-11 cells xenografted in SCID mouse assessed tumor regression at 5 mg/kg, iv administered 3 times per week for 2 weeks; type: functional, organism-based
Method in brief: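 MV4;11 xenografts: 5×10^6 cells in 50% Matrigel injected subcutaneously on the dorsal side of SCID mice, one tumor per mouse. Mice randomized at ~100 mm3. Dosed intravenously three times a week for two weeks. Tumor volume = L × W2/2; body weight monitored.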

[21] = Toxicity in SCID mouse xenografted with human RS4:11 cells assessed weight loss at 1 to 5 mg/kg, iv administered 3 times per week for 3 weeks; type: organism-based; settings: in vivo, 504 h
Method in brief: (§5)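 SCID mice received a subcutaneous dorsal implant of 5×10^6 RS4;11 cells in 50% Matrigel, one tumor per mouse. Mice were randomized at ~100 mm3 into treatment or vehicle groups. Doses were 1, 2.5 or 5 mg/kg three times weekly for 3 weeks, with body weight and signs of toxicity monitored.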

[22] = Toxicity in SCID mouse xenografted with human RS4:11 cells at 1 to 5 mg/kg, iv administered 3 times per week for 3 weeks; type: organism-based; settings: in vivo, 504 h; method in brief: as §5

T2 sequence (P25440 whole entry, looked up): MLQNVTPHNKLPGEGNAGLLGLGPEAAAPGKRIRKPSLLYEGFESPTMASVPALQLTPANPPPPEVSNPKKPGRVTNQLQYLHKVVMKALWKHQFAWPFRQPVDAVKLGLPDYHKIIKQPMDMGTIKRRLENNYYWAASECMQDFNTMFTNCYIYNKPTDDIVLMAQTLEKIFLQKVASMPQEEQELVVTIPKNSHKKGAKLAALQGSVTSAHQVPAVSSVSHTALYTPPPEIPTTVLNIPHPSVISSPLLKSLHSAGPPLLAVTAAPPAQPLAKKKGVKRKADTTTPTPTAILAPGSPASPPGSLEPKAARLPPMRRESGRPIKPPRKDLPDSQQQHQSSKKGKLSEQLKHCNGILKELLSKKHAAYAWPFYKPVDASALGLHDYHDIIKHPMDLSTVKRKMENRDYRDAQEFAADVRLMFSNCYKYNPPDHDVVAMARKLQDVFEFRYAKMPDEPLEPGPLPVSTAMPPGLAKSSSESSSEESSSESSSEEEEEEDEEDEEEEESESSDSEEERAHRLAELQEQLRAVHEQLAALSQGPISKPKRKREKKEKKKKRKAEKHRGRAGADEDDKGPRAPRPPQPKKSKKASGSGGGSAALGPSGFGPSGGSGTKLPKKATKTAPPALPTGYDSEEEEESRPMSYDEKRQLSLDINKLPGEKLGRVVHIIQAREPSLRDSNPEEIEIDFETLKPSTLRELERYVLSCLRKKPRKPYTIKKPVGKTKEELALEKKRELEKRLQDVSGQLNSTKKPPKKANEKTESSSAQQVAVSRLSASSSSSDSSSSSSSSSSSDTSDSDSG
T2 sequence (Q13619 whole entry, looked up): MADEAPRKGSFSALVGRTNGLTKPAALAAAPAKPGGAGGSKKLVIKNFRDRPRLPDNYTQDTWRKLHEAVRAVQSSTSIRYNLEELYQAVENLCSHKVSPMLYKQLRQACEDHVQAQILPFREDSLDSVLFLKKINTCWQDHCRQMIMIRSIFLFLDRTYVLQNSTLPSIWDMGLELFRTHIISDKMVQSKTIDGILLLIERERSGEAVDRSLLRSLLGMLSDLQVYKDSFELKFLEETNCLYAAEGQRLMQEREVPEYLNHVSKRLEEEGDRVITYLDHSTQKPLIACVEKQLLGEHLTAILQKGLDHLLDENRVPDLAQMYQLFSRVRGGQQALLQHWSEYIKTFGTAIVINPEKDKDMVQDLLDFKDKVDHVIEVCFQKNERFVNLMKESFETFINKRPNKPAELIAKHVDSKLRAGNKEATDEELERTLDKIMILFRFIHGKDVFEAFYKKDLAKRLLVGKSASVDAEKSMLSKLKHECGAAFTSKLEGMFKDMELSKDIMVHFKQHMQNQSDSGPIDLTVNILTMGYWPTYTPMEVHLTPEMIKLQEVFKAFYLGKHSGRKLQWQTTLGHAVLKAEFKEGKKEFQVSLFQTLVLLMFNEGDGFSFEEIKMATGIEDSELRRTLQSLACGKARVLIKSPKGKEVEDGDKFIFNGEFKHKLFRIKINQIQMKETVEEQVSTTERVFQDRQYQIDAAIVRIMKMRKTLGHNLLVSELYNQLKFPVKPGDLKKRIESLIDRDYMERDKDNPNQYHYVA
T2 sequence (Q96SW2 whole entry, looked up): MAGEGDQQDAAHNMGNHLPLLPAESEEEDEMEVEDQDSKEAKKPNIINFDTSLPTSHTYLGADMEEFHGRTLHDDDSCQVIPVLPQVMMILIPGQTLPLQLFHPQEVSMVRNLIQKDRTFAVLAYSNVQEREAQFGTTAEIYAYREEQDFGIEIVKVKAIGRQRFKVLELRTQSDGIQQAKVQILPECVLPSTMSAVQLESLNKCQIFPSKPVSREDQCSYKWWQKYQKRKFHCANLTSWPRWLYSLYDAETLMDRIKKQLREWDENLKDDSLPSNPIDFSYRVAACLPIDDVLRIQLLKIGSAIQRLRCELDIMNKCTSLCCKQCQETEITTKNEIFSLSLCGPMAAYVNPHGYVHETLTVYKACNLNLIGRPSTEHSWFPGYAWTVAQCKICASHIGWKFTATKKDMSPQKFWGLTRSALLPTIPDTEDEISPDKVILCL
Sequence of Protein cereblon/Bromodomain-containing protein 3/Cullin-4A (Homo sapiens) (Q13619 whole entry, looked up): as the sequence (Q13619 whole entry, looked up) above
Sequence of Protein cereblon/Bromodomain-containing protein 3/Cullin-4A (Homo sapiens) (Q15059 whole entry, looked up): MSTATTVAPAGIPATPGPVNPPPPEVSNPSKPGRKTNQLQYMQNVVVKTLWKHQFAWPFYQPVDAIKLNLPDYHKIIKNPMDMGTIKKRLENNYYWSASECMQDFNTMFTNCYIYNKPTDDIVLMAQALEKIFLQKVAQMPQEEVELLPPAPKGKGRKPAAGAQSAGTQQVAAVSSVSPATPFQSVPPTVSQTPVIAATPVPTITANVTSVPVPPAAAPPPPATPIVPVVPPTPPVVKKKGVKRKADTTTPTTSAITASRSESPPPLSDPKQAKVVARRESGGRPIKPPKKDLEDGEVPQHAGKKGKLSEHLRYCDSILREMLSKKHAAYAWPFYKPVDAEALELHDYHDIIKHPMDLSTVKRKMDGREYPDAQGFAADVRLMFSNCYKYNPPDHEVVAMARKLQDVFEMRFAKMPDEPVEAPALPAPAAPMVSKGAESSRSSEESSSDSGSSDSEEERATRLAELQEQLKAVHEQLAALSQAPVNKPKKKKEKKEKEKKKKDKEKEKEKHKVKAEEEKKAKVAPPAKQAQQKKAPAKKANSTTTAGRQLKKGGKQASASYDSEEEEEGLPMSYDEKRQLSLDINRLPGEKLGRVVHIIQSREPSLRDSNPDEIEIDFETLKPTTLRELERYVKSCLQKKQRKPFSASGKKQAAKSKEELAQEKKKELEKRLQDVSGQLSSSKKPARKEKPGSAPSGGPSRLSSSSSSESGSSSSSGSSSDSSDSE
Sequence of Protein cereblon/Bromodomain-containing protein 3/Cullin-4A (Homo sapiens) (Q96SW2 whole entry, looked up): as the sequence (Q96SW2 whole entry, looked up) above
Sequence of Protein cereblon/Eukaryotic peptide chain release factor GTP-binding subunit ERF3A/Cullin-4A (Homo sapiens) (P15170 whole entry, looked up): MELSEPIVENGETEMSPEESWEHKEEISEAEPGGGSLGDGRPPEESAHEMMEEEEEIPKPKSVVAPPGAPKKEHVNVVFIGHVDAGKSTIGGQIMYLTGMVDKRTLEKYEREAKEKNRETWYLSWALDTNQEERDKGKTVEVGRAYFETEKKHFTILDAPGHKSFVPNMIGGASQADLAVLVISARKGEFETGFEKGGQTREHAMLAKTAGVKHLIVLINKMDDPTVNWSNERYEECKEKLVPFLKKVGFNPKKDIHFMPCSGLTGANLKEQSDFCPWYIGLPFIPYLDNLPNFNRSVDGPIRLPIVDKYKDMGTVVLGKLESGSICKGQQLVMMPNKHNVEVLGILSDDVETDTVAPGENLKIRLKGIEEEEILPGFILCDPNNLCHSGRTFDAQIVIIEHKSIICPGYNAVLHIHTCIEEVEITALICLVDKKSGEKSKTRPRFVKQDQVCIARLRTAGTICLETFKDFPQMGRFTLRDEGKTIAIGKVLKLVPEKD
Sequence of Protein cereblon/Eukaryotic peptide chain release factor GTP-binding subunit ERF3A/Cullin-4A (Homo sapiens) (Q13619 whole entry, looked up): as the sequence (Q13619 whole entry, looked up) above
Sequence of Protein cereblon/Eukaryotic peptide chain release factor GTP-binding subunit ERF3A/Cullin-4A (Homo sapiens) (Q96SW2 whole entry, looked up): as the sequence (Q96SW2 whole entry, looked up) above

For `Cc1nnc2n1Cc1sc(C#Cc3cnn(CCCC#Cc4cccc5c4CN(C4CCC(=O)NC4=O)C5=O)c3)c(Cc3ccccc3)c1OC2` (configuration not stated), the pIC50 (MOLM-13 [1]) was 10.21, the Activity [2] was “Active” and the Activity [3] was “Active”. The Activity [4] was “Active”, the Activity [5] was “Active” and the Activity [6] was “inactive”. The Activity [7] was “inactive”, the Activity [8] was “inactive” and the Activity [9] was “inactive”. For the same compound, the Activity [10] was “inactive”, the Activity (MOLM-13 [11]) was “Dose-dependent effect” and the Activity (RS4-11 [12]) was “Dose-dependent effect”. For the same compound, the Activity (RS4-11 [13]) was over 40%, the Activity (MV4-11 [14]) was “Active” and the Activity (MV4-11 [15]) was “Active”. The Activity (Mus musculus [16]) was “Active”, the Activity (Mus musculus [17]) was “Active” and the Drug uptake [18] was “Bld”. For the same compound, the Drug uptake [19] was “Bld”, the Activity (MV4-11 [20]) was “Active” and the Activity [21] was “Non-Toxic”. For the same compound, the Activity [22] was “Non-Toxic”.
